pEC50, pIC50: −log10 of the molar value. Active and inactive are the calls of the source. The rule behind the calls is not given here.
What was measured:
Gamma-secretase [1] = experiment: Modulation of gamma-secretase activity in human H4 cells expressing APP695 assessed as increase in amyloid beta38 production after 20 to 24 hrs by liquid phase electrochemiluminescence assay; type: cell-based
In short: (§1)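 Aβ-lowering assay in H4 APPΔ9 cells. Secreted Aβ isoforms (Aβ38, Aβ40, Aβ42) were quantified by liquid phase electrochemiluminescence (LPECL). Dose-response testing was capped at 100 μM to avoid micelle formation by the amphiphilic acids. EC50 values were derived from the curves, and the response at 100 μM was reported where EC50 could not be determined.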

Gamma-secretase [2] = experiment: Modulation of gamma-secretase activity in human H4 cells expressing APP695 assessed as increase in amyloid beta42 production after 20 to 24 hrs by liquid phase electrochemiluminescence assay; type: cell-based; in short: as §1
Gamma-secretase [3] = experiment: Modulation of gamma-secretase activity in human H4 cells expressing APP695 assessed as increase in amyloid beta40 production after 20 to 24 hrs by liquid phase electrochemiluminescence assay; type: cell-based; in short: as §1
H4 [4] = experiment: Cytotoxicity against human H4 cells assessed as cell viability by MTS assay; type: cell-based
In short: (§2)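 Viability of H4 APPΔ9 cells was read by a colorimetric cell proliferation assay based on bioreduction of MTS (Owen's reagent) to formazan.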

[5] = molecular target: T1, Gamma-secretase (Homo sapiens) (UniProt Q96BI3+Q9NZ42+Q8WW43+P49768+Q92542+P49810); experiment: Modulation of gamma-secretase activity in human H4 cells expressing APP695 assessed as increase in amyloid beta38 production at 100 uM after 20 to 24 hrs by liquid phase electrochemiluminescence assay; type: cell-based; in short: as §1
[6] = molecular target: T1, Gamma-secretase (Homo sapiens); experiment: Modulation of gamma-secretase activity in human H4 cells expressing APP695 assessed as increase in amyloid beta40 production at 100 uM after 20 to 24 hrs by liquid phase electrochemiluminescence assay; type: cell-based; in short: as §1
H4 [7] = experiment: Cytotoxicity against human H4 cells assessed as cell viability at 80 uM by MTS assay; type: cell-based; details: h4, 80 µM; in short: as §2
H4 [8] = experiment: Cytotoxicity against human H4 cells assessed as cell viability at 160 uM by MTS assay; type: cell-based; details: h4, 160 µM; in short: as §2
H4 [9] = experiment: Cytotoxicity against human H4 cells assessed as cell viability at 20 uM by MTS assay; type: cell-based; details: h4, 20 µM; in short: as §2
Mus musculus = experiment: Antialzheimer activity in APP Swedish mutant transgenic C57/BLg mouse assessed as change in amyloid beta42 level in brain at 10 mg/kg, po after 5 hrs; type: functional, organism-based; design: dose 10 mg/kg
[10] = Ratio of AUC in brain to AUC in plasma in APP Swedish mutant transgenic C57/BLg mouse at 10 mg/kg, po after 5 hrs; details: in vivo
[11] = Ratio of AUC in plasma to AUC in cerebrospinal fluid in rat; type: ADME, CSF/Plasma; details: in vivo

CCCCCCCCn1c2ccccc2c2ccc(OCC(=O)O)cc21
pEC50 (Gamma-secretase [1]): 4.62 | pIC50 (Gamma-secretase [2]): 4.72

CCCCCCCCn1c2ccccc2c2ccc(OCCC(=O)O)cc21
pEC50 (Gamma-secretase [1]): < 4.10 | pIC50 (Gamma-secretase [3]): < 4.10 | pIC50 (Gamma-secretase [2]): < 4.10 | Activity (H4 [4]): Non-toxic

CCCCCCCCn1c2ccccc2c2cc(C=O)c(OCC(=O)O)cc21
Activity [5]: inactive | Activity [6]: inactive | pIC50 (Gamma-secretase [2]): 4.49 | Activity (H4 [7]): Toxic

CCCCCCCCn1c2ccccc2c2ccc(OC3=C(O)CNC3=O)cc21
pEC50 (Gamma-secretase [1]): 5.10 | pIC50 (Gamma-secretase [3]): 4.14 | pIC50 (Gamma-secretase [2]): 4.55 | Activity (H4 [4]): Non-toxic

CCCCCCCCn1c2ccc(Cl)cc2c2ccc(C(C)CO)cc21 (configuration not stated)
Activity [5]: inactive | Activity [6]: inactive | pEC50 (Gamma-secretase [2]): 4.68 | Activity (H4 [7]): Toxic

CCCCCCCCn1c2ccc(Cl)cc2c2ccc(C(C)C(=O)O)cc21 (configuration not stated)
pIC50 (Gamma-secretase [1]): 4.00 | pIC50 (Gamma-secretase [3]): < 4.40 | pIC50 (Gamma-secretase [2]): 5.16

CCCCCCCCn1c2ccccc2c2ccc(O)cc21
Activity [5]: inactive | Activity [6]: inactive | pIC50 (Gamma-secretase [2]): < 4.10

CCCCCCCCn1c2ccccc2c2ccc(OCCNC=O)cc21
Activity [5]: inactive | Activity [6]: inactive | pIC50 (Gamma-secretase [2]): < 4.10 | Activity (H4 [4]): Non-toxic

CCCCCCCCn1c2ccccc2c2ccc(OC3=C(O)COC3=O)cc21
pEC50 (Gamma-secretase [1]): 4.68 | pIC50 (Gamma-secretase [3]): < 4.10 | pIC50 (Gamma-secretase [2]): 4.43 | Activity (H4 [4]): Non-toxic

CCCCCCCCn1c2ccc(Cl)cc2c2ccc(C(C)C(=O)OCC)cc21 (configuration not stated)
Activity [5]: inactive | Activity [6]: inactive | pEC50 (Gamma-secretase [2]): 4.68

CCCCCCCCn1c2ccccc2c2ccc(OCCO)cc21
Activity [5]: inactive | Activity [6]: inactive | pIC50 (Gamma-secretase [2]): < 4.40 | Activity (H4 [4]): Non-toxic

CCCCCCCCn1c2ccc(Cl)cc2c2ccc(C(C)C(=O)OCc3ccccc3)cc21 (configuration not stated)
Activity [5]: inactive | Activity [6]: inactive | pIC50 (Gamma-secretase [2]): < 4.10 | Activity (H4 [4]): Non-toxic

CCCCCCCCn1c2ccccc2c2ccc(OCC(N)=O)cc21
Activity [5]: inactive | Activity [6]: inactive | pIC50 (Gamma-secretase [2]): 3.98 | Activity (H4 [8]): Toxic

CCCCCCCCn1c2ccc(Cl)cc2c2ccc(C(C)C(=O)NS(C)(=O)=O)cc21 (configuration not stated)
Activity [5]: inactive | Activity [6]: inactive | pEC50 (Gamma-secretase [2]): 4.49

CCCCCCCCn1c2ccccc2c2ccc(OCC(O)C(F)(F)F)cc21 (configuration not stated)
Activity [5]: inactive | Activity [6]: inactive | pEC50 (Gamma-secretase [2]): 4.92

CCCCCCCCn1c2ccccc2c2ccc(OCCS(=O)(=O)O)cc21
Activity [5]: inactive | Activity [6]: inactive | pIC50 (Gamma-secretase [2]): < 4.10

CCCCCCCCn1c2ccccc2c2ccc(OCCN(C)C)cc21
Activity [5]: inactive | Activity [6]: inactive | pEC50 (Gamma-secretase [2]): < 5.00 | Activity (H4 [9]): Toxic

CCCCCCCCCCn1c2ccc(Cl)cc2c2ccc(C(C)C(=O)O)cc21 (configuration not stated)
Activity (Mus musculus): inactive | Ratio AUC [10]: < 0.1

CCCCCCCCn1c2ccccc2c2ccc(OCCP(=O)(OCC)OCC)cc21
Activity [5]: inactive | Activity [6]: inactive | pEC50 (Gamma-secretase [2]): 4.89 | Activity (H4 [7]): Toxic

CCCCCCCCn1c2ccccc2c2ccc(OCC#N)cc21
pIC50 (Gamma-secretase [1]): 4.13 | pIC50 (Gamma-secretase [3]): 3.98 | pIC50 (Gamma-secretase [2]): 3.60

CCCCCCCCn1c2ccccc2c2ccc(OCC(=O)OC)cc21
Activity [5]: inactive | Activity [6]: inactive | pIC50 (Gamma-secretase [2]): 4.57 | Activity (H4 [4]): Non-toxic

CC(C(=O)O)c1ccc(-c2ccccc2)c(F)c1 (configuration not stated) [FLURBIPROFEN]
Ratio AUC [11]: 5.31

CCCCCCCCn1c2ccc(Cl)cc2c2ccc(CC)cc21
Activity [5]: inactive | Activity [6]: inactive | pEC50 (Gamma-secretase [2]): 4.30

CCCCCCCCn1c2ccccc2c2ccc(OCC(=O)OC(C)C)cc21
Activity [5]: inactive | Activity [6]: inactive | pEC50 (Gamma-secretase [2]): 4.31

CCCCCCCCn1c2ccccc2c2cc(CCC(=O)O)c(OCC(=O)O)cc21
Activity [5]: inactive | Activity [6]: inactive | pIC50 (Gamma-secretase [2]): < 4.10

CCCCCCCCn1c2ccccc2c2ccc(OCC(=O)OCC(C)C)cc21
Activity [5]: inactive | Activity [6]: inactive | pIC50 (Gamma-secretase [2]): < 4.10 | Activity (H4 [4]): Non-toxic

CCCCCCCCn1c2ccccc2c2ccc(OCC(=O)OC(C)(C)C)cc21
Activity [5]: inactive | Activity [6]: inactive | pEC50 (Gamma-secretase [2]): 4.72 | Activity (H4 [4]): Non-toxic

CCCCCCCCn1c2ccccc2c2ccc(OCc3nn[nH]n3)cc21
pIC50 (Gamma-secretase [1]): 3.78 | pIC50 (Gamma-secretase [3]): 3.99 | pIC50 (Gamma-secretase [2]): 3.95

CCCCCCCCn1c2ccc(Cl)cc2c2ccc(C(C)C(=O)OC)cc21 (configuration not stated)
Activity [5]: inactive | Activity [6]: inactive | pEC50 (Gamma-secretase [2]): 4.82

CCCCCCCCn1c2ccccc2c2ccc(OCCN(C(=O)C(F)(F)F)C(=O)C(F)(F)F)cc21
Activity [5]: inactive | Activity [6]: inactive | pIC50 (Gamma-secretase [2]): < 4.10 | Activity (H4 [4]): Non-toxic

CCCCCCCCn1c2ccccc2c2cc(C=O)c(OCC(=O)OC)cc21
Activity [5]: inactive | Activity [6]: inactive | pIC50 (Gamma-secretase [2]): 4.05 | Activity (H4 [4]): Non-toxic

CCCCCCCCn1c2ccccc2c2ccc(OCC(=O)OCC)cc21
Activity [5]: inactive | Activity [6]: inactive | pIC50 (Gamma-secretase [2]): 4.51

CCCCCCCCn1c2ccccc2c2ccc(Oc3ccccc3C(=O)O)cc21
pEC50 (Gamma-secretase [1]): 4.64 | pIC50 (Gamma-secretase [3]): < 4.10 | pIC50 (Gamma-secretase [2]): 4.42 | Activity (H4 [4]): Non-toxic

CCCCCCCCn1c2ccccc2c2ccc(OC(C)(C)C(=O)O)cc21
pEC50 (Gamma-secretase [1]): < 4.40 | pIC50 (Gamma-secretase [3]): < 4.40 | pIC50 (Gamma-secretase [2]): < 4.40 | Activity (H4 [7]): Toxic

CCCCCCCCn1c2ccccc2c2cc(CO)c(OCCO)cc21
Activity [5]: inactive | Activity [6]: inactive | pIC50 (Gamma-secretase [2]): 4.10

CCCCCCCCn1c2ccccc2c2ccc(OC3=C(O)C(Cc4ccccc4)N(Cc4ccc5c(c4)OCO5)C3=O)cc21 (configuration not stated)
pIC50 (Gamma-secretase [1]): 4.51 | pIC50 (Gamma-secretase [3]): 4.49 | pIC50 (Gamma-secretase [2]): 4.62 | Activity (H4 [7]): Toxic

CCCCCCCCn1c2ccccc2c2ccc(OCCN)cc21
pIC50 (Gamma-secretase [1]): < 4.10 | pIC50 (Gamma-secretase [3]): < 4.10 | pEC50 (Gamma-secretase [2]): < 4.10 | Activity (H4 [4]): Non-toxic
